Data published in ChEMBL document CHEMBL2029267, “Rapid assembly of a library of lipophilic iminosugars via the thiol-ene reaction yields promising pharmacological chaperones for the treatment of Gaucher disease” (J Med Chem, 2012).
Positions count from the first letter of the chain named. Activity calls are given as the source filed them. The calls are words filed in the database; no cut-off is given here.

Assays:
[1] = system: T1, Lysosomal acid glucosylceramidase (Homo sapiens), P04062 [N409S]; assay: Activation of intracellular glucocerebrosidase p.N370S mutant in gaucher patient fibroblast using 4-methylumbelliferyl beta-D-glucopyranoside as substrate assessed as concentration at which 50% of maximum increase in activity
T1 sequence (whole entry): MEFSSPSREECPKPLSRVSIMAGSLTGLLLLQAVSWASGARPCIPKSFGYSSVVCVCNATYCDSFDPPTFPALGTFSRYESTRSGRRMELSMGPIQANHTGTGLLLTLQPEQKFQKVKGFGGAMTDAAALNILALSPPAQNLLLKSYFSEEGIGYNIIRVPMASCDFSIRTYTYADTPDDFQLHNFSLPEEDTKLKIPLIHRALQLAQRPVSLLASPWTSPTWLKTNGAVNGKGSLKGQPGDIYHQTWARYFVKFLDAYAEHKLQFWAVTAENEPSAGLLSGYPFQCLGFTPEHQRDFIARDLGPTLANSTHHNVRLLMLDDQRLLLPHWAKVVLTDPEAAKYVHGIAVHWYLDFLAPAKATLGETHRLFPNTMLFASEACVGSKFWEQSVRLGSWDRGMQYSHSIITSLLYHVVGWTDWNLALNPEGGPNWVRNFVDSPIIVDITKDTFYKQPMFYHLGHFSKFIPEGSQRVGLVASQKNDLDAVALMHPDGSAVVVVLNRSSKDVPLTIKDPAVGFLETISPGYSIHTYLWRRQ

[2] = species: Homo sapiens; assay: Activation of intracellular glucocerebrosidase p.L444P mutant in gaucher patient fibroblast using 4-methylumbelliferyl beta-D-glucopyranoside as substrate relative to control
[3] = species: Homo sapiens; assay: Activation of intracellular glucocerebrosidase p.L444P mutant in gaucher patient fibroblast using 4-methylumbelliferyl beta-D-glucopyranoside as substrate assessed as concentration at which 50% of maximum increase in activity
[4] = molecular target: T2, Lysosomal acid glucosylceramidase (Homo sapiens, UniProt P04062); assay: Competitive inhibition of wild type human glucocerebrosidase using 4-methylumbelliferyl beta-D-glucopyranoside as substrate after 15 mins by Dixon and Line-Weaver Burk plot analysis […]
T2 sequence (P04062 whole entry): T1 sequence (whole entry) with S409N

[5] = species: Homo sapiens; assay: Inhibition of human lysosomal alpha-galactosidase using 4-methylumbelliferyl alpha-D-galactopyranoside as substrate at 200 uM by fluorimetric analysis
Method in brief: (§1)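 Enzyme source was a lysosomal-enzyme-enriched ConA-bound human placental fraction, run in 100 mM citrate–phosphate pH 4.5 with 0.025% human serum albumin at 37 °C. Compound was tested at 200 μM in triplicate. An equal volume of 4-MU substrate was added: α-Glc 3.0 mM (α-glucosidase), α-Gal 1.0 mM (α-galactosidase), β-Gal 0.5 mM (β-galactosidase). Reactions were stopped with 4-fold excess 100 mM aminomethylpropanol and fluorescence read at 365/460 nm.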

[6] = molecular target: Lysosomal alpha-glucosidase (Homo sapiens) (UniProt P10253); assay: Inhibition of human lysosomal alpha-glucosidase using 4-methylumbelliferyl alpha-D-glucopyranoside as substrate at 200 uM by fluorimetric analysis
Method in brief: as §1

[7] = molecular target: T3, Beta-galactosidase (Homo sapiens) (UniProt P16278); assay: Inhibition of human lysosomal beta-galactosidase using 4-methylumbelliferyl beta-Dgalactopyranoside as substrate at 200 uM by fluorimetric analysis
T3 sequence (whole entry): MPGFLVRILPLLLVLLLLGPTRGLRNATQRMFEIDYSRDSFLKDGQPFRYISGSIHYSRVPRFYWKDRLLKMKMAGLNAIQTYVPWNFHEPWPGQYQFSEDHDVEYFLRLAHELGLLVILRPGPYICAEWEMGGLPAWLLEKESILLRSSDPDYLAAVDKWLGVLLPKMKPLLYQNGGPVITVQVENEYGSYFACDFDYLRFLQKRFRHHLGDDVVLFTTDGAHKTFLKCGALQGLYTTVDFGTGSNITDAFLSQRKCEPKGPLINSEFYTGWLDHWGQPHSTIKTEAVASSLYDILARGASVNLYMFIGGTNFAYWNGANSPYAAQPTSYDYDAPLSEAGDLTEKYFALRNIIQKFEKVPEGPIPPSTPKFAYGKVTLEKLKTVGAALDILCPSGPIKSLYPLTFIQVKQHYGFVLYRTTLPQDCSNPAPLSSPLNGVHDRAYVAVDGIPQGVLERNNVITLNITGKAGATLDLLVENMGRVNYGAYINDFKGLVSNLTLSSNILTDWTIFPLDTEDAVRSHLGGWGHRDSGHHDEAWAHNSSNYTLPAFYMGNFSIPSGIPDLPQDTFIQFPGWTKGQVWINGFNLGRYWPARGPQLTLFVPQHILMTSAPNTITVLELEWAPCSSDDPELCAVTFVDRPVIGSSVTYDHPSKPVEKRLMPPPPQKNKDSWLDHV
Method in brief: as §1

[8] = system: T1, Lysosomal acid glucosylceramidase (Homo sapiens), P04062 [N409S]; assay: Activation of intracellular glucocerebrosidase p.N370S mutant in gaucher patient fibroblast using 4-methylumbelliferyl beta-D-glucopyranoside as substrate relative to control
[9] = molecular target: T4, Lysosomal acid glucosylceramidase (Homo sapiens) (UniProt P04062); assay: Thermal denaturation of human glucocerebrosidase by differential scanning fluorimetry assessed as change in melting temperature at 100 uM and pH 7
T4 sequence (whole entry): T1 sequence (whole entry) with S409N

[10] = molecular target: T2, Lysosomal acid glucosylceramidase; assay: Competitive inhibition of wild type human glucocerebrosidase using 2,4-dinitrophenyl beta-D-glucopyranoside as substrate after 3 mins by Dixon and Line-Weaver Burk plot analysis at pH 5
Method in brief: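 Continuous UV assay with 4.0 nM GBA and 2,4-dinitrophenyl β-D-glucoside, started by adding enzyme. A400 was followed, linear over 3 min. Three substrate levels were run at about seven inhibitor levels (0.2–5 Ki), with nonlinear fit to a competitive model checked by Dixon and Lineweaver–Burk plots.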

Activity [1] [nM]	fold change (FC) [2]	Activity [3] [nM]	Ki [4] [nM]	inhibition [5]	inhibition [6]	inhibition [7]	fold change (FC) [8]	deltaTm [9] [K]	Ki [10] [nM]	Compound
90	1.1	64	12	inactive	inactive	inactive	2.3	11	–	O=C(NCCSCC[C@H]1NC[C@@H](O)[C@H](O)[C@H]1O)Nc1ccccc1
38	1.4	2.2	–	inactive	inactive	inactive	2.3	7.8	76	CC(C)SCC[C@H]1NC[C@@H](O)[C@H](O)[C@H]1O
4500	1.3	1500	–	inactive	inactive	inactive	3.2	7.6	450	O=C(CCCSCC[C@H]1NC[C@@H](O)[C@H](O)[C@H]1O)N1CCOCC1
5.3	1.4	1.2	6	inactive	inactive	inactive	2.2	11	–	O[C@@H]1[C@@H](O)[C@@H](CCSC2CCCC2)NC[C@H]1O
2.8	1.1	2.1	3	inactive	inactive	inactive	2.2	14	–	O[C@@H]1[C@@H](O)[C@@H](CCSCCc2ccccc2)NC[C@H]1O
18	1.3	12	18	inactive	inactive	inactive	2.4	11	–	CCCCSCC[C@H]1NC[C@@H](O)[C@H](O)[C@H]1O
1.6	1.1	2.6	19	inactive	inactive	inactive	2.1	13	–	O[C@@H]1[C@@H](O)[C@@H](CCSCc2ccccc2)NC[C@H]1O
600	1.3	300	–	inactive	inactive	inactive	2.5	7	180	CCSCC[C@H]1NC[C@@H](O)[C@H](O)[C@H]1O
49	1.2	25	–	inactive	inactive	inactive	2.3	8.4	29	CC(C)(C)SCC[C@H]1NC[C@@H](O)[C@H](O)[C@H]1O
–	1.2	7000	–	inactive	inactive	inactive	2.1	4.4	1100	CC[C@H]1NC[C@@H](O)[C@H](O)[C@H]1O
2700	1.3	2900	–	inactive	inactive	inactive	2.7	8.2	200	CCCC(=O)NCCSCC[C@H]1NC[C@@H](O)[C@H](O)[C@H]1O
1.2	1.2	0.3	4.4	inactive	inactive	inactive	2	14	–	CC(C)CCSCC[C@H]1NC[C@@H](O)[C@H](O)[C@H]1O
800	1.3	500	–	inactive	inactive	inactive	2.7	10	250	CCN(CC)C(=O)CCCSCC[C@H]1NC[C@@H](O)[C@H](O)[C@H]1O
24000	1.1	44600	–	inactive	inactive	inactive	1.5	3.6	–	O[C@H]1[C@H](O)CNC[C@@H]1O
1800	1.3	1700	–	inactive	inactive	inactive	1.4	3.4	2700	C=C[C@H]1NC[C@@H](O)[C@H](O)[C@H]1O
1.3	1.3	0.6	4	inactive	inactive	inactive	2.2	13	–	O[C@@H]1[C@@H](O)[C@@H](CCSC2CCCCC2)NC[C@H]1O
190	1.3	63	–	inactive	inactive	inactive	2.5	11	30	O=C(CSCC[C@H]1NC[C@@H](O)[C@H](O)[C@H]1O)NCc1ccccc1
